Screening results as filed in PubChem BioAssay.
The list is not random: actives were taken first. Their share in the collection is about 5.4%.
HIV Rev-RRE inh = HIV-1 Rev-RRE binding inhibitors, primary screen, biochemical, FRET, protein-RNA interaction; Rev peptide-RRE RNA binding; inhibition, % at 8 µM; AID 704, 2007; 97,000 tested, 0.79% active;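 active = inhibition above the screen-wide mean plus 3 SD, cut at about 35% in these data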;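 also: 0% = median DMSO wells and 100% = median Neomycin B control wells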
Target sequence (P05866 whole entry, looked up): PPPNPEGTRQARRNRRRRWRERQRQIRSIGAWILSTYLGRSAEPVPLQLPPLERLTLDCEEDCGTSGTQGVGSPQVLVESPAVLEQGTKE
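Assay system: Rev peptide and RRE RNA, both fluorescently labelled; times: 5 min preincubation and 15 min binding, 25 °C; detection: FRET, ex 480 nm, em 540 and 671 nm; read-out basis: % inhibition from 671/540 nm acceptor-to-donor ratio, scaled between controls; benchmarks: DMSO low control, neomycin B high control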
Cav32 inh = Cav3.2 calcium influx blockers – cell-based, Fluo-4 calcium fluorescence, FDSS, MLSMR library, primary screen; Cav3.2-expressing cells; active compounds read low; AID 449739, 2010; Voltage-dependent T-type calcium channel subunit alpha-1H (Homo sapiens), O95180; 100,000 tested, 4% active; B-score at 10 µM;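 active = single-dose well whose peak fluorescence ratio is a statistical outlier from its plate by either plate-standardised score or position-corrected B-score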
EphB4 ephrin blk = EphB4-ephrin-B2 interaction antagonists, primary screen, biochemical, TNYL-RAW peptide probe, fluorescence polarization. inhibition, % at 7 µM. Ephrin type-B receptor 4 (Homo sapiens), P54760. 97,000 tested, 0.15% active. EphB4 LBD / TNYL-RAW-Alexa532 peptide;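 active = inhibition above the screen-wide mean inhibition plus 3 SD, cut at about 15% in these data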;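 also: 0% = DMSO wells and 100% = excess unlabeled TNYL-RAW peptide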
DAT uptake mod = changed hDAT dopamine uptake under cocaine IC80, either direction, primary screen, cocaine antagonist project, cell-based, LLC-PK1 hDAT, [14C]-dopamine uptake, MLSMR | 110,000 tested, 1.3% active | B-score at 10 µM | LLC-PK1 hDAT cells, [14C]-dopamine uptake with cocaine IC80; actives deviate in either direction | Sodium-dependent dopamine transporter (Homo sapiens), Q01959;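 active = Z score or B-score, a plate-position-corrected score, falls beyond the plate's 99.7% confidence bounds, in either direction; inactive = both scores lie inside the 99.7% bounds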;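 also: scored against the spread of the other compound wells on the same plate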
Target sequence (Q01959 whole entry, looked up): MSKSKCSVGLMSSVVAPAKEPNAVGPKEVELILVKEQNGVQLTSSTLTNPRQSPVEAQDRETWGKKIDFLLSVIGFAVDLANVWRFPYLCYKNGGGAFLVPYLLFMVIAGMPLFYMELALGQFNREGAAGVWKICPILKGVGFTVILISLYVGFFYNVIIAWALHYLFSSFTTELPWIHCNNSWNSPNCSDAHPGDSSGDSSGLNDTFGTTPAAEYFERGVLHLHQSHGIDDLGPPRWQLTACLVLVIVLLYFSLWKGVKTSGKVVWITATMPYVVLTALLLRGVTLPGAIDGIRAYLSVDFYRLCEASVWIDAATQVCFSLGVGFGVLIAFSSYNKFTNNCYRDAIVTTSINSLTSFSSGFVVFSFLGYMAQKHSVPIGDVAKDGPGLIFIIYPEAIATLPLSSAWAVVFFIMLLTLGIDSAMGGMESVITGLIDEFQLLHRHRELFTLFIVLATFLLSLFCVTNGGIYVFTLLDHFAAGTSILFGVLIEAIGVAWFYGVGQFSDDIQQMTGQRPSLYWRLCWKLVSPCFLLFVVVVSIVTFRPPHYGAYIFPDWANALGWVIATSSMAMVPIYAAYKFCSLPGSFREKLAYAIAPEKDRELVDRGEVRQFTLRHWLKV
* marks the source's active call; other numbers are inactive results; nt = no result shown; [ ] = another dose, or the depositor's remark.

SMILES | HIV Rev-RRE inh | Cav32 inh | EphB4 ephrin blk | DAT uptake mod
O=c1[nH]c(Nc2ccccc2Cl)cc2ccccc12 | nt | -2 | nt | 0.16
O=C1NC(=O)[C@@H]2C3c4ccccc4C=CN3[C@H](C(=O)c3cccs3)[C@H]12 (stereo partly specified) | 35 | -1.1 | -9 | 0.0076
O=C(Nc1nc(-c2ccccc2)cs1)C1CCCN(S(=O)(=O)c2cccc([N+](=O)[O-])c2)C1 (stereo unspecified) | 5 | -6.1* | 0 | -0.023
COc1cc(C2C(C(=O)c3ccco3)=C(O)C(=O)N2CCc2ccccc2)ccc1O (stereo unspecified) | nt | 0.42 | nt | -3.3*
O=C(NCc1ccccc1)c1onc(CSc2ccc(Cl)cc2)c1C(=O)NCc1ccccc1 | nt | -2.1 | nt | 0.87
Cn1c(CNc2ccc(Cl)cc2)nnc1SCc1ccccc1 | 5 | -2.3 | -7 | 0.28
COc1ccc([N+](=O)[O-])cc1N(CC(O)CN(CC(C)C)CC(C)C)S(=O)(=O)c1ccccc1 (stereo unspecified) | -2 | -3.9* | 2 | -0.068
O=C(c1ccco1)[C@@H]1[C@@H]2C(=O)N(c3ccc(F)cc3)C(=O)[C@@H]2C2c3ccccc3C=CN21 (stereo partly specified) | 42* | -0.24 | 11 | -0.066
c1ccc(C2Nc3ccccc3-c3nc4ccccc4n32)cc1 (stereo unspecified) | 3 | -2.1 | -10 | -0.26
Cc1cccc(CN2C(=O)N/C(=C/c3ccc(C)s3)C2=O)c1 | 58* | -0.085 | 6 | -0.32
O=C(CSc1nc(Cc2ccccc2)nc2ccccc12)Nc1nc2c(s1)CCCC2 | 2 | -4.8* | -5 | 0.76
O=C(CN(C(=O)c1ccccc1Cl)C1CCCCC1)Nc1ccc(Cl)c([N+](=O)[O-])c1 | 10 | -9.9* | 5 | -1.4
CN1/C(=N\O)c2cccc3cccc1c23 | 11 | -4.4* | -3 | 1.3
Cc1ccc(-c2noc(CSc3nnc(-c4ccncc4)n3-c3ccc(C)cc3)n2)cc1 | 4 | -3 | 5 | 2
CC(C)Cn1c(CN2CCN(c3ccccc3F)CC2)nc2c1c(=O)[nH]c(=O)n2C | 4 | 1.1 | -4 | 1.8
O=C(CSc1nnc(CNc2ccccc2)o1)N1CCc2ccccc21 | 1 | 0.41 | -1 | -0.2
Cn1cccc1Cc1nnc(SCC(=O)Nc2ccc3c(c2)OCO3)n1-c1ccc(F)cc1 | nt | -8.5* | nt | -0.2
C[C@]12CC[C@@H]3c4ccc(O)cc4CC[C@H]3[C@@H]1CC[C@@H]2OC(=O)CCC(=O)O | nt | -0.33 | nt | 0.31
Cc1nc(SCC(=O)N2c3ccccc3Sc3ccccc32)n[nH]1 | 1 | -0.034 | -3 | 0.39
CC(C)CN(CC(C)C)C(=O)C12CCC(C)(C(=O)O1)C2(C)C (stereo unspecified) | 7 | -0.39 | 11 | -0.86
COc1cccc(NC(=O)Cn2cc(C#N)c3ccccc32)c1 | 5 | -2.7 | 1 | -0.3
CCOC(=O)C1CCCN(CC(=O)NC2=Nc3ccccc3N=C(C)C2c2ccccc2)C1 (stereo unspecified) | -4 | -6.2* | 0 | -1.2
CC1CCN(S(=O)(=O)c2cccc(C(=O)NCc3cccs3)c2)CC1 | 13 | -7.3* | 4 | 0.57
O=S(=O)(/N=C(/c1ccc(Cl)cc1)N1CCOCC1)c1ccc(Cl)cc1 | -1 | 0.46 | -4 | 2*
O=C(CSc1n[nH]c(-c2ccccc2)n1)c1ccc(O)c(O)c1 | nt | 0.23 | nt | 0.49
SMILES | HIV Rev-RRE inh | Cav32 inh | EphB4 ephrin blk | DAT uptake mod
O=C(C(c1ccccc1)c1ccccc1)N1CCC(c2nc(-c3ccccc3Cl)no2)CC1 | 8 | -6.2* | 5 | 0.39
Fc1ccc(Nc2nc(Oc3ccccc3F)nc(N3CCCC3)n2)cc1 | 13 | 0.31 | -13 | -1.6
O=c1c2ccccc2c2c(O)nc(-c3ccccc3)n2n1Cc1ccccc1 | 7 | -1.5 | -2 | 0.2
Cc1c(N2C(=O)/C(=C\c3cccc4ccccc34)SC2=S)c(=O)n(-c2ccccc2)n1C | 0 | 1.2 | -4 | -0.59
COc1ccc(N/C(=C(/C(Cl)=C(Cl)Cl)[N+](=O)[O-])n2nnc3ccccc32)cc1OC | 38* | -0.34 | 2 | -0.38
N#Cc1c(NC(=O)CSc2ccccn2)oc(-c2ccccc2)c1-c1ccccc1 | 10 | -6.4* | 2 | -0.36
Cc1cc(C)c(S(=O)(=O)c2ccccc2C)c(OCC(C)(C)C)n1 | 12 | -0.33 | -2 | -0.41
CC(C)CCNC(=O)NC(=O)CSc1nnc(COc2ccccc2Cl)o1 | 9 | -4.8* | 4 | -0.98
CCC(=O)Nc1ccc(S(=O)(=O)N2CCc3ccccc3C2)cc1 | nt | -4.5* | nt | 0.58
Cc1ccc2[nH]c3c(c2c1)CN(C(=O)CN1CCSCC1)CC3 | 36* | -0.081 | 2 | 0.23
CC(Oc1ccc(-c2nccc(-c3ccccn3)n2)cc1)C(=O)NN (stereo unspecified) | 3 | nt | 3 | nt
O=C(CSc1nnc(-c2ccc(S(=O)(=O)N3CCCC3)cc2)o1)NCc1ccco1 | 2 | 0.26 | 1 | 0.0068
CNC(=O)CN1C(=O)c2cccc3cccc1c23 | 8 | -0.088 | 10 | -1.6
CCO/C(C)=C1\C(=O)N(CC)c2ccccc21 | 2 | -1.6 | -6 | -0.42
CS(=O)(=O)N(Cc1ccccc1)c1ccc(C(=O)N2CCN(c3cccc(Cl)c3)CC2)cc1 | -4 | -3.2 | -3 | -1.1
CS(=O)(=O)N(CC(=O)N/N=C/c1cc([N+](=O)[O-])ccc1Cl)c1ccccc1 | 8 | nt | 4 | 2*
Cn1c(=O)c2c(SCc3ccccn3)nc(CC(C)(C)C)nc2n(C)c1=O | 4 | -5.9* | 6 | 0.27
CCOC(=O)C1CCCN(CCC(=O)Nc2ccccc2)C1 (stereo unspecified) | 4 | 2 | -4 | -0.34
O=c1oc2ccccc2cc1-c1nc2c(s1)CCCC2 | 11 | nt | 3 | nt
CCN(CC)c1ccc(/C=c2\sc3nnc(-c4ccccc4Cl)n3c2=O)cc1 | 134*[fluorescence artefact?] | -4.7* | -6 | 0.94
CC1CCCC(n2c(=S)[nH]c3ccccc3c2=O)C1C (stereo unspecified) | 3 | 1.2 | 1 | -0.85
COc1ccc(OCc2nnc(SC(C)C(=O)Nc3nccs3)n2-c2ccccc2)cc1 (stereo unspecified) | 7 | 0.039 | 8 | -0.74
Cn1ncc([N+](=O)[O-])c1C(=O)N1CCOCC1 | 12 | 0.076 | 2 | -0.14
CCOP(=O)(OCC)c1nc(/C=C/c2ccccc2)oc1NCc1ccc(OC)cc1 | 3 | -5.6* | -1 | 0.7
C=C(C)Cn1c(-c2ccccc2)nc2ccccc21 | 2 | -4.1* | -4 | 0.029
SMILES | HIV Rev-RRE inh | Cav32 inh | EphB4 ephrin blk | DAT uptake mod
Cc1cccc(C(C)Nc2ccc([N+](=O)[O-])cn2)c1 (stereo unspecified) | 1 | -4.3* | 1 | -0.93
CC1(C)Cc2c(C#N)c(SCCC#N)nc(N3CCOCC3)c2CS1 | nt | -3.9* | nt | 1.6
Fc1ccc(C(CCCn2nnc(-c3cccnc3)n2)c2ccc(F)cc2)cc1 | 4 | -4.2* | -3 | nt
COc1cc(Nc2nc3ccccc3n3nnnc23)cc(OC)c1OC | 1 | 0.18 | 0 | -0.31
CC1CCN(CC(=O)Nc2cccc([N+](=O)[O-])c2)CC1 | 1 | 0.11 | -4 | -2.8*
CCn1c(CNc2ccc(Cl)cc2)nnc1SCc1ccccc1 | 12 | -8.5* | -5 | 1.8*
COC(=O)C(NNc1ccccc1C)(NC(=O)c1ccc(F)cc1)C(F)(F)F (stereo unspecified) | 6 | -4.9* | 2 | 0.24
COc1nnc(-c2ccc(N3CCCCC3)c(NC(C)=O)c2)c2ccccc12 | 9 | 1.1 | -3 | 2.1
NC(=O)[C@H]1CC2(CC(c3cccc(NC(=O)COc4ccc(Cl)cc4)c3)=NO2)CN1C(=O)C(c1ccccc1)c1ccccc1 (stereo partly specified) | nt | -2.2 | nt | 0.54
